From ChEMBL document CHEMBL3774311, “Synthesis and in vitro antitumour activity of tiazofurin analogues with nitrogen functionalities at the C-2' position” (Eur J Med Chem, 2016)

Columns and labels:
[1] = tested on: K562; experiment: Induction of apoptosis in human K562 cells assessed as cleaved PARP level after 72 hrs by Western blotting method (reference value: 18.36%); assay type: functional
[2] = tested on: K562; experiment: Induction of apoptosis in human K562 cells assessed as necrotic cells after 24 hrs by annexin V-FITC/propidium iodide staining based flow cytometry (reference value: 1.50%); assay type: functional
Procedure, shortened: (§1)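 K562 cells treated 24 or 72 h, double-stained with Annexin V-FITC/PI and analysed by flow cytometry to give percentages of live, apoptotic and necrotic cells; apoptotic and necrotic responses expressed as specific apoptosis or specific necrosis (%).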

[3] = tested on: K562; experiment: Induction of apoptosis in human K562 cells assessed as Bcl2 protein level after 72 hrs by Western blotting method (reference value: 7.90%); assay type: functional
[4] = tested on: Jurkat; experiment: Antiproliferative activity against human Jurkat cells after 72 hrs by MTT assay; assay type: functional, cell-based
Procedure, shortened: (§2)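 Human tumour lines and MRC-5 foetal lung fibroblasts (normal-cell comparator) exposed to compounds for 72 h; viability read by standard MTT assay. IC50 taken as concentration inhibiting growth by 50% versus untreated control; means of three independent experiments, coefficients of variation under 10%.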

[5] = tested on: K562; experiment: Induction of apoptosis in human K562 cells assessed as necrotic cells after 72 hrs by annexin V-FITC/propidium iodide staining based flow cytometry (reference value: 7.23%); assay type: functional; procedure, shortened: as §1
[6] = tested on: MRC5; experiment: Cytotoxicity against human MRC5 cells after 72 hrs by MTT assay; assay type: cell-based; conditions: MRC5, 72 h; procedure, shortened: as §2
[7] = tested on: K562; experiment: Induction of apoptosis in human K562 cells assessed as late apoptotic cells after 72 hrs by annexin V-FITC/propidium iodide staining based flow cytometry (reference value: 5.24%); assay type: functional; procedure, shortened: as §1
[8] = tested on: K562; experiment: Induction of apoptosis in human K562 cells assessed as Bax protein level after 72 hrs by Western blotting method (reference value: 32.81%); assay type: functional
[9] = tested on: K562; experiment: Induction of apoptosis in human K562 cells assessed as Bcl2 protein level after 24 hrs by Western blotting method (reference value: 22.81%); assay type: functional
[10] = tested on: K562; experiment: Induction of specific necrosis in human K562 cells after 72 hrs by annexin V-FITC/propidium iodide staining based flow cytometry; assay type: functional; parameters: concentration or dose not given beside the values; procedure, shortened: as §1
[11] = tested on: K562; experiment: Induction of apoptosis in human K562 cells assessed as living cells after 72 hrs by annexin V-FITC/propidium iodide staining based flow cytometry (reference value: 84.31%); assay type: functional; procedure, shortened: as §1
[12] = tested on: K562; experiment: Antiproliferative activity against human K562 cells after 72 hrs by MTT assay; assay type: functional, cell-based; conditions: Homo sapiens, K562, 72 h; procedure, shortened: as §2
[13] = tested on: K562; experiment: Induction of cell cycle arrest in human K562 cells assessed as accumulation at G0/G1 phase after 24 hrs by propidium iodide staining-based flow cytometry (reference value: 36.28%); assay type: functional
Procedure, shortened: (§3)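 Exponentially growing K562 cells treated 24 or 72 h; cells stained with propidium iodide and cell-cycle distribution (sub-G1, G0/G1, S, G2/M, %) measured by flow cytometry; untreated cells as control.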

[14] = tested on: K562; experiment: Induction of specific apoptosis in human K562 cells after 24 hrs by annexin V-FITC/propidium iodide staining based flow cytometry; assay type: functional; parameters: concentration or dose not given beside the values; procedure, shortened: as §1
[15] = tested on: K562; experiment: Induction of apoptosis in human K562 cells assessed as cleaved PARP level after 24 hrs by Western blotting method (reference value: 36.17%); assay type: functional
[16] = tested on: MCF7; experiment: Antiproliferative activity against human MCF7 cells after 72 hrs by MTT assay; assay type: functional, cell-based; conditions: MCF7, 72 h; procedure, shortened: as §2
[17] = tested on: K562; experiment: Induction of cell cycle arrest in human K562 cells assessed as accumulation at Sub-G1 phase after 24 hrs by propidium iodide staining-based flow cytometry (reference value: 1.05%); assay type: functional; procedure, shortened: as §3
[18] = tested on: K562; experiment: Induction of cell cycle arrest in human K562 cells assessed as accumulation at S phase after 72 hrs by propidium iodide staining-based flow cytometry (reference value: 35.73%); assay type: functional; procedure, shortened: as §3
[19] = tested on: HeLa; experiment: Antiproliferative activity against human HeLa cells after 72 hrs by MTT assay; assay type: functional, cell-based; conditions: Homo sapiens, HeLa, 72 h; procedure, shortened: as §2
[20] = tested on: K562; experiment: Induction of apoptosis in human K562 cells assessed as living cells after 24 hrs by annexin V-FITC/propidium iodide staining based flow cytometry (reference value: 85.85%); assay type: functional; procedure, shortened: as §1
[21] = tested on: K562; experiment: Induction of apoptosis in human K562 cells assessed as late apoptotic cells after 24 hrs by annexin V-FITC/propidium iodide staining based flow cytometry (reference value: 4.58%); assay type: functional; procedure, shortened: as §1
[22] = tested on: Raji; experiment: Antiproliferative activity against human Raji cells after 72 hrs by MTT assay; assay type: functional, cell-based; conditions: Homo sapiens, Raji, 72 h; procedure, shortened: as §2
[23] = tested on: K562; experiment: Induction of specific apoptosis in human K562 cells after 72 hrs by annexin V-FITC/propidium iodide staining based flow cytometry; assay type: functional; parameters: concentration or dose not given beside the values; procedure, shortened: as §1
[24] = tested on: K562; experiment: Induction of apoptosis in human K562 cells assessed as caspase 3 level after 72 hrs by Western blotting method (reference value: 17.05%); assay type: functional
[25] = tested on: K562; experiment: Induction of apoptosis in human K562 cells assessed as early apoptotic cells after 24 hrs by annexin V-FITC/propidium iodide staining based flow cytometry (reference value: 8.09%); assay type: functional; procedure, shortened: as §1
[26] = tested on: K562; experiment: Induction of apoptosis in human K562 cells assessed as Bax protein level after 24 hrs by Western blotting method (reference value: 16.13%); assay type: functional
[27] = tested on: K562; experiment: Induction of specific necrosis in human K562 cells after 24 hrs by annexin V-FITC/propidium iodide staining based flow cytometry; assay type: functional; parameters: concentration or dose not given beside the values; procedure, shortened: as §1
[28] = tested on: K562; experiment: Induction of cell cycle arrest in human K562 cells assessed as accumulation at Sub-G1 phase after 72 hrs by propidium iodide staining-based flow cytometry (reference value: 3.04%); assay type: functional; procedure, shortened: as §3
[29] = Antiproliferative activity against human HL60 cells after 72 hrs by MTT assay; assay type: functional, cell-based, HL-60; conditions: Homo sapiens, HL-60, 72 h; procedure, shortened: as §2
[30] = tested on: K562; experiment: Induction of cell cycle arrest in human K562 cells assessed as accumulation at G2/M phase after 24 hrs by propidium iodide staining-based flow cytometry (reference value: 14.29%); assay type: functional; procedure, shortened: as §3
[31] = tested on: K562; experiment: Induction of cell cycle arrest in human K562 cells assessed as accumulation at S phase after 24 hrs by propidium iodide staining-based flow cytometry (reference value: 48.38%); assay type: functional; procedure, shortened: as §3
[32] = tested on: K562; experiment: Induction of apoptosis in human K562 cells assessed as early apoptotic cells after 72 hrs by annexin V-FITC/propidium iodide staining based flow cytometry (reference value: 3.22%); assay type: functional; procedure, shortened: as §1
[33] = tested on: K562; experiment: Induction of apoptosis in human K562 cells assessed as caspase 3 level after 24 hrs by Western blotting method (reference value: 42.77%); assay type: functional
[34] = tested on: K562; experiment: Induction of cell cycle arrest in human K562 cells assessed as accumulation at G0/G1 phase after 72 hrs by propidium iodide staining-based flow cytometry (reference value: 45.92%); assay type: functional; procedure, shortened: as §3
[35] = tested on: HT-29; experiment: Antiproliferative activity against human HT-29 cells after 72 hrs by MTT assay; assay type: functional, cell-based; conditions: HT-29, 72 h; procedure, shortened: as §2
[36] = tested on: K562; experiment: Induction of cell cycle arrest in human K562 cells assessed as accumulation at G2/M phase after 72 hrs by propidium iodide staining-based flow cytometry (reference value: 15.31%); assay type: functional; procedure, shortened: as §3
[37] = Antiproliferative activity against human HL60 cells after 24 hrs; assay type: functional, cell-based; conditions: HL-60, 24 h

Row | Compound | Activity [1] [%] | Activity [2] [%] | Activity [3] [%] | IC50 [4] [µM] | Activity [5] [%] | IC50 [6] [µM] | Activity [7] [%] | Activity [8] [%] | Activity [9] [%] | Activity [10] [%] | Activity [11] [%] | IC50 [12] [µM] | Activity [13] [%] | Activity [14] [%] | Activity [15] [%] | IC50 [16] [µM] | Activity [17] [%] | Activity [18] [%] | IC50 [19] [µM] | Activity [20] [%] | also measured
1 | CC(=O)N[C@@H]1[C@H](O)[C@@H](CO)O[C@H]1c1nc(C(N)=O)cs1 | 33.66 | 7.39 | 37.09 | > 100 | 25.03 | 5.26 | 62.01 | 98.81 | 63.4 | 24.55 | 7.05 | > 100 | 43.07 | 12.6 | 95.59 | 3.92 | 3.71 | 31.42 | > 100 | 75.11 | Activity [21]: 12.48%; IC50 [22]: 14.7 µM; Activity [23]: 43.6%; Activity [24]: 93.75%; Activity [25]: 5.03%; Activity [26]: 18.43%; Activity [27]: 5.88%; Activity [28]: 11.17%; IC50 [29]: > 100 µM; Activity [30]: 8.21%; Activity [31]: 45.03%; Activity [32]: 5.93%; Activity [33]: 90.45%; Activity [34]: 48.09%; IC50 [35]: > 100 µM; Activity [36]: 9.32%
2 | NC(=O)c1csc([C@@H]2O[C@H](CO)[C@@H](O)[C@H]2NC(=O)c2ccccc2)n1 | 63.83 | 13.22 | 15.94 | 0.03 | 7.35 | 0.05 | 80.99 | 95.1 | 64.31 | 6.86 | 3.74 | 0.02 | 39.08 | 29 | 57.9 | 19.9 | 6.12 | 34.11 | > 100 | 53.81 | IC50 [37]: 0.12 µM; Activity [21]: 26.45%; IC50 [22]: 0.01 µM; Activity [23]: 50.41%; Activity [24]: 27.61%; Activity [25]: 6.54%; Activity [26]: 30.99%; Activity [27]: 11.71%; Activity [28]: 11.29%; IC50 [29]: 20.4 µM; Activity [30]: 5.67%; Activity [31]: 49.13%; Activity [32]: 7.94%; Activity [33]: 93.34%; Activity [34]: 44.1%; IC50 [35]: 0.02 µM; Activity [36]: 10.5%
